Results: ChEMBL document CHEMBL1781963, “Discovery of novel hepatoselective HMG-CoA reductase inhibitors for treating hypercholesterolemia: a bench-to-bedside case study on tissue selective drug distribution” (Bioorg Med Chem Lett, 2011)

Legend:
OATP2B1 = target: T1, OATP2B1 (Homo sapiens, UniProt O94956); experiment: Drug uptake by human hepatic OATP2B1 transporter expressed in HEK293 cells at 10 uM relative to wild-type HEK293 cells; format: ADME, cell-based; conditions: HEK293 cells expressing OATP2B1, read-out: FC
T1 sequence (O94956 whole entry): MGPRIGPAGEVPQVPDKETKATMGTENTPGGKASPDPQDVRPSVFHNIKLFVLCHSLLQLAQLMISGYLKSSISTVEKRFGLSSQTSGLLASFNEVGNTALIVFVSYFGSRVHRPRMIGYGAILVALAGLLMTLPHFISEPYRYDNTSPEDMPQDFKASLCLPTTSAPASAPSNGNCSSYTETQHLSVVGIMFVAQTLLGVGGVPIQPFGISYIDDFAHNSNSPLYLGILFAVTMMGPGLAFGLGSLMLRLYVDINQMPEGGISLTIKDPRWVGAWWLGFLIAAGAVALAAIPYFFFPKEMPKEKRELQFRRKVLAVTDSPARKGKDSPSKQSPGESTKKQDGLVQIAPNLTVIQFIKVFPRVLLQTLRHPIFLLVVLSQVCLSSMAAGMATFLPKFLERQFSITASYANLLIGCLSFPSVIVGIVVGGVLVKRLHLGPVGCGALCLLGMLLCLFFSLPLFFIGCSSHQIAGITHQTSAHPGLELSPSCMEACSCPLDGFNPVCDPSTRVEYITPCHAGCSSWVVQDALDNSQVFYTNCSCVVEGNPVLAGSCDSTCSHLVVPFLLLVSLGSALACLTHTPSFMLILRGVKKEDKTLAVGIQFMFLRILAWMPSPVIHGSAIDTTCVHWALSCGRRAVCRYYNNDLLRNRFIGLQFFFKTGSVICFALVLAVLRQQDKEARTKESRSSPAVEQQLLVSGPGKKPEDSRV
Method in brief: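 Individual hepatic OATP transporters were over-expressed in CHO or HEK293 cells: rat rOatp1a1, rOatp1a4 and rOatp1b2, and human hOATP1B1, hOATP1B3 and hOATP2B1. Substrate uptake is expressed as fold difference relative to the wild-type parental line. Rosuvastatin/pravastatin served as positive control and midazolam as negative control in each assay.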

Hepatocyte [1] = experiment: Drug uptake in sandwich-cultured human hepatocytes assessed per mg of protein at 1 uM in presence of rifamycin SV; format: ADME, cell-based
Method in brief: (§1)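 Rat or human hepatocytes were cultured in sandwich configuration with a Matrigel overlay and compound uptake was measured. Active uptake was assessed by inhibition with the pan-OATP inhibitor rifamycin SV. Rosuvastatin/pravastatin served as positive control and midazolam as negative control.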

[2] = Lipophilicity, log D of the compound at pH 7.4 by shake flask method; format: physicochemical; conditions: buffer
Method in brief: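 Log D at pH 7.4 by shake flask.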

Cavia porcellus = experiment: Hypolipidemic activity in chow fed Hartley guinea pig assessed as reduction of LDL level administered orally for 7 days measured on day 8 after 2 hrs post dose; format: functional; conditions: po
Method in brief: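 Guinea pigs were dosed daily for seven days and sacrificed 2 h after the final dose. Plasma LDL was measured and reported as mean ± SEM % change from the control group, n = 8/group.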

Hepatocyte [3] = experiment: Drug uptake in sandwich-cultured rat hepatocytes assessed per mg of protein at 1 uM; format: ADME, cell-based; method in brief: as §1
[4] = Ratio of fAUC (0 to 24 hrs) in liver to plasma in Sprague-Dawley rat at 10 mg/kg, po; format: ADME, organism-based; design: dose 10 mg/kg, route oral; conditions: liver and plasma
Method in brief: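 Sprague-Dawley rats given a single oral dose (10 or 25 mg/kg). Free drug measured in liver and plasma at 0, 0.5, 1, 2, 3, 4, 7 and 24 h, n = 3/time point.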

[5] = AUC (0 to infinity) in human plasma at 40 mg administered as single dose; format: ADME, cell-free; design: dose 40 mg, time infinity
Method in brief: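 Phase 1 single ascending oral dose in healthy volunteers, about 5–6 subjects per dose. Total plasma drug Cmax and AUC(0-∞) were measured. Free-drug exposures were derived using plasma protein binding.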

Homo sapiens = experiment: Inhibition of HMG-CoA reductase in human assessed as decrease in AUC (0 to 24 hrs) of mevalonate level in plasma at 40 mg administered as single dose relative to control; format: functional
[6] = Fraction unbound in dog plasma at 0.5 ug/ml; format: ADME, cell-free, Canis lupus familiaris
Method in brief: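 Unbound fraction in rat, dog or human plasma, measured at a drug concentration of 0.5 μg/mL.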

Rattus norvegicus [7] = experiment: fAUC (0 to 24 hrs) in rat at 1 mg/kg, iv; format: ADME, organism-based; design: dose 1 mg/kg, route intravenous; conditions: in vivo
Method in brief: (§2)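 Rat and dog given 1 mg/kg iv, or po at 10 mg/kg (rat) or 5 mg/kg (dog). Plasma sampled to 24 h. AUC(0-24) as free drug using plasma protein binding values. Geometric mean of n = 2 animals/group; dog po n = 3 or n = 1.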

Rattus norvegicus [8] = experiment: fAUC (0 to 24 hrs) in rat at 10 mg/kg, po; format: ADME, organism-based; design: dose 10 mg/kg, route oral; conditions: in vivo; method in brief: as §2
Canis familiaris = experiment: fAUC (0 to 24 hrs) in dog at 5 mg/kg, po; format: ADME, organism-based, Canis lupus familiaris; design: dose 5 mg/kg, route oral; conditions: in vivo; method in brief: as §2
Rattus norvegicus [9] = experiment: fCmax in rat at 10 mg/kg, po; format: ADME, organism-based; design: dose 10 mg/kg, route oral; conditions: in vivo
Method in brief: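 Single po dose: rat 10 mg/kg (n = 2), dog 5 mg/kg (n = 1 or 3 animals). Values are geometric means. Cmax is given as free drug concentration using plasma protein binding values, which were determined at 0.5 μg/mL.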

[10] = Systemic plasma clearance in rat at 1 mg/kg, iv; format: ADME, organism-based; design: dose 1 mg/kg, route intravenous; method in brief: as §2
[11] = Volume of distribution at steady state in rat at 1 mg/kg, iv; format: ADME, organism-based; design: dose 1 mg/kg, route intravenous; conditions: in vivo, read-out: Vdss; method in brief: as §2
[12] = Terminal half life in human plasma at 40 mg administered as single dose; format: ADME, cell-free; conditions: read-out: beta t1/2 (converted)

SMILES | uptake ratio at 10 µM (OATP2B1) | Drug uptake (Hepatocyte [1]) [%] | logD [2] | ED50 (Cavia porcellus) [mg/kg] | Drug uptake (Hepatocyte [3]) [pmol/min/mg] | Kp uu [4] | AUC(0-inf) [5] [ng·h/mL] | inhibition (INH) (Homo sapiens) [%] | fraction unbound at 0.5 ug/ml [6] | fAUC (Rattus norvegicus [7]) [ng·h/mL] | fAUC (Rattus norvegicus [8]) [ng·h/mL] | fAUC (Canis familiaris) [ng·h/mL] | fCmax (Rattus norvegicus [9]) [ng/mL] | clearance [10] [mL/min/kg] | Vd [11] [L/kg] | half-life [12] [h]
CC(C)c1nc(N(C)S(C)(=O)=O)nc(-c2ccc(F)cc2)c1/C=C/[C@@H](O)C[C@@H](O)CC(=O)O [ROSUVASTATIN] | 6.6 | 85 | 1.01 | 13.5 | 24 | 30 | – | – | – | – | – | – | – | – | – | –
CC[C@H](C)C(=O)O[C@H]1C[C@H](O)C=C2C=C[C@H](C)[C@H](CC[C@@H](O)C[C@@H](O)CC(=O)O)[C@H]21 [PRAVASTATIN] | – | – | – | 73.3 | – | – | – | – | – | – | – | – | – | – | – | –
O=C([O-])C[C@H](O)C[C@H](O)CCn1c(-c2ccc(F)cc2)nc(C(=O)NCc2cccc(F)c2)c1C1CC1.[Na+] | 6.8 | 97 | 0.51 | 5.9 | 17 | 41 | 6.27 | -39 | 0.43 | 83 | 2.7 | 51 | 2 | 39 | 0.17 | 3.22
Cc1ccc(CNC(=O)c2nn(-c3ccc(F)cc3)c(CC[C@@H](O)C[C@@H](O)CC(=O)O)c2C(C)C)cc1 | 1.4 | 78 | 0.24 | 3.6 | 14 | – | 5110 | -41 | 0.032 | 10 | 6.4 | 64 | 1.3 | 27 | 0.14 | 8.57
Cc1ncc2n1-c1ccc(Cl)cc1C(c1ccccc1F)=NC2 [MIDAZOLAM] | 0.7 | – | – | – | – | – | – | – | – | – | – | – | – | – | – | –
